Measured values taken from ChEMBL document CHEMBL1156862, “Synthesis of C-glycoside analogues of beta-galactosamine-(1-->4)-3-O-methyl-D-chiro-inositol and assay as activator of protein phosphatases PDHP and PP2Calpha” (Bioorg Med Chem, 2010).
Active and inactive are the calls of the source. The calls are words filed in the database; no cut-off is given here.

Experiments:
[1] = Activation of PDHP in presence of 5 mM Mn2+
How it was run: (§1)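 Triplicate wells. PDHP and PDH incubated 37 °C 30 min. NaF stop, then pyruvate-ADP and NAD/cocarboxylase/CoA mix, 2 min rt. Activity read as absorbance change at 340 nm; data pooled from two experiments with separately synthesized samples.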

[2] = Activation of PDHP in absence of 5 mM Mn2+; how it was run: as §1
[3] = biological target: T1, Protein phosphatase 1A (Mus musculus) (UniProt P49443); assay: Activation of mouse recombinant GST-tagged PP2Calpha assessed as phosphate release using octapeptide-phosphate substrate RRRRPp-TPA
T1 sequence (whole entry): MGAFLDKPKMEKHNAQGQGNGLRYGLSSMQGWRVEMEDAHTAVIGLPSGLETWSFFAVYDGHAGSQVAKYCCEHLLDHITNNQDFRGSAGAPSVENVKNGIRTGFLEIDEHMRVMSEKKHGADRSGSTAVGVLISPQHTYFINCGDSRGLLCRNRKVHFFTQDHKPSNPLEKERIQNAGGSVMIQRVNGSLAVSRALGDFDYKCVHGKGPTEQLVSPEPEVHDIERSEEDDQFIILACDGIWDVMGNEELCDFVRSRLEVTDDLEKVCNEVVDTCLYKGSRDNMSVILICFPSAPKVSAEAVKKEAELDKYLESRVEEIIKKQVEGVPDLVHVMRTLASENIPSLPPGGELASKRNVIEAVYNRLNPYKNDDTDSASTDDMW
How it was run: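 Mouse wild-type GST-PP2Cα fusion (2 µg) at rt in 0.1 M Tris-HCl pH 8.0, 2 mM DTT, with varied MnCl₂ or compound. Phosphopeptide RRRRPpTPA at 5 µM final, 15 min. Stopped with malachite green, 15 min color, A650. No-enzyme blanks subtracted; triplicates, mean ± SD versus concentration.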

[4] = biological target: T1, Protein phosphatase 1A (Mus musculus); assay: Activation of mouse recombinant GST-tagged PP2Calpha assessed as phosphate release using para-Nitrophenyl phosphate substrate
How it was run: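 Mouse wild-type GST-PP2Cα fusion (1 µg) at rt in 0.1 M Tris-HCl pH 8.0, 2 mM DTT, with varied MnCl₂ or compound. Substrate 5 mM p-nitrophenyl phosphate, 30 min. Stopped with 0.5% SDS, A410. Triplicates, mean ± SD versus concentration.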

| Activity [1] | Activity [2] | Activity [3] | Activity [4] | SMILES |
| --- | --- | --- | --- | --- |
| Active | inactive | inactive | inactive | CO[C@@H]1[C@@H](O)[C@@H](O)[C@H](O)[C@H](O)[C@H]1C[C@@H]1O[C@H](CO)[C@H](O)[C@H](O)[C@H]1N |
| Active | inactive | Active | inactive | CO[C@@H]1[C@@H](O)[C@@H](O)[C@H](O)[C@H](O)[C@H]1O[C@@H]1O[C@H](CO)[C@H](O)[C@H](O)[C@H]1N |
| inactive | inactive | inactive | inactive | CO[C@@H]1[C@@H](O)[C@@H](O)[C@H](O)[C@H](O)[C@H]1C[C@@H]1O[C@H](CO)[C@H](O)[C@H](O)[C@H]1O |
